Compounds with a hit are over-represented: about 0.97% of the library has one in this group of screens.
UCH37 inh: human UCH37 deubiquitinating enzyme inhibition; 0.33% of 330,000 active; purified proteasome/UCH37, Ub-AMC cleavage fluorescence; inhibition, % (concentration not given with the values); AID 588478; Q9Y5K5;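 active means mean inhibition over replicate wells above about 20%, limit read from the data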
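Assay system: Proteasome-bound UCH37. Buffer or medium: pH 7.4 Tris-HCl (50 mM) with ovalbumin, ATP-MgCl2, DTT. Incubation: 30 min preincubation with enzyme, 25 min cleavage at room temperature. Measured by: fluorescence, ex 355 nm, em 460 nm. Read-out basis: percent inhibition. Control set: wells without proteasome as full block, compound-free enzyme plus substrate as uninhibited.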
APOBEC3A inh: inhibitors of human APOBEC3A DNA deaminase | inhibition, % at 20 µM | AID 493011 | 0.41% of 330,000 active | recombinant A3A, FAM/TAMRA ssDNA deamination fluorescence | P31941;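 active means at least 40% inhibition at 20 µM here, with at most 30% in a related deaminase screen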
Target sequence (P31941 whole entry, looked up): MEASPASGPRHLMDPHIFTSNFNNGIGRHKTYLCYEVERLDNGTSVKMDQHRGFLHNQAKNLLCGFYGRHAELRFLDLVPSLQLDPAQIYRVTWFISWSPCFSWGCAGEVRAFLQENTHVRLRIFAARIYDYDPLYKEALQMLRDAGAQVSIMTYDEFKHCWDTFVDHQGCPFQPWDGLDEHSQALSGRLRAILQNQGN
JMJD2C inh: blocks human GASC-1 demethylase activity. Q9H3R0. GST-JMJD2C(1-420) H3K9me3 demethylation, DELFIA europium. inhibition, % at 2.35 µM. 0.069% of 330,000 active. AID 2099;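 active means more than half of a compound's replicate wells show inhibition beyond 50%, single wells judged on their own value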;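 further: signal counts dimethyl H3K9 product captured on neutravidin plate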
A3G deaminase: blocks human APOBEC3G single-stranded DNA deamination; inhibition, % at 20 µM; recombinant A3G, ssDNA deamination FAM/TAMRA fluorescence; 0.28% of 330,000 active; Q9HC16;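 active means inhibition of at least 40% at 20 µM, with no more than 30% in the related APOBEC3A deaminase screen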
Each line names hits and unclear results; the compound was inactive in the other large screens.

COc1ccc(C=NOCC(=O)NCC(C)C)c(OC)c1	none (no result: APOBEC3A inh, JMJD2C inh, A3G deaminase)
CCN(CC)Cc1cc(C(=O)O)c(C)o1	none
CC(=NNC(=O)c1ccc(NS(=O)(=O)c2cccs2)cc1)c1ccc2c(c1)OCO2	none (no result: APOBEC3A inh, JMJD2C inh, A3G deaminase)
Cn1nnnc1SC(C(=O)Nc1ccc(F)cc1)c1ccccc1 (stereo not given)	none
CC(CC(=O)Nc1ccccc1Cl)=NNC(=O)C(=O)NCCO	none (no result: APOBEC3A inh, JMJD2C inh, A3G deaminase)
Clc1ccccc1-c1nnc2sc(-c3ccncc3)nn12	none
CCN1C(=O)/C(=C\N(C)C)NC1=S	none
COc1ccc(C2=NOC(C)(c3nnc(Cc4ccccc4)o3)C2)cc1 (stereo not given)	UCH37 inh 29
CC1CCN(N=Nc2nc3c([nH]2)c(=O)n(C)c(=O)n3C)CC1	none (no result: APOBEC3A inh, JMJD2C inh, A3G deaminase)
Cc1cccc(N2CCN(C(=O)C3CCN(c4ncnc5c4nc4n5CCCCC4)CC3)CC2)c1C	none
CCN(CC)c1ccc2cc(C(N)=O)c(=NNC(=O)c3ccncc3)oc2c1	UCH37 inh 22 (no result: APOBEC3A inh, JMJD2C inh, A3G deaminase)
CCC(=O)/C=C1/Sc2ccccc2N1CC	UCH37 inh 22
COc1ccccc1OCC(=O)NN=C/C=C/c1ccc([N+](=O)[O-])o1	none (no result: APOBEC3A inh, JMJD2C inh, A3G deaminase)
Cc1nc2n(n1)C(O)c1cc([N+](=O)[O-])ccc1S2 (stereo not given)	APOBEC3A inh 45
COc1cc(C(=O)NCc2ccncc2)cc(OC)c1OC	none
CN(C)/C=C1\N=C(c2ccc3c(c2)OCO3)OC1=O	none
CCOC(=O)c1c(NC(=O)C2CCCO2)sc(C)c1C (stereo not given)	none
CCOC(=O)c1c(NC(=O)C2CCCO2)sc2c1CCC2 (stereo not given)	JMJD2C inh 52
Cc1ccc2[nH]c(C)c(/C=C/c3cc[n+](C)cc3)c2c1	UCH37 inh 22
COc1ccc(-n2c(SCC(=O)N3CCOCC3)nc(O)c(Cc3ccccc3)c2=O)cc1	UCH37 inh 30
COc1cccc(C=NNC(=O)c2c(C)nc3ccc(Br)cn23)c1O	UCH37 inh 46 (no result: APOBEC3A inh, JMJD2C inh, A3G deaminase)
CC(CC(=O)NCc1ccco1)=NNC(=O)Cc1ccc(Cl)cc1	UCH37 inh 32 (no result: APOBEC3A inh, JMJD2C inh, A3G deaminase)
NC(=O)NC(=O)CSc1nnc(-c2ccco2)n1Cc1ccccc1	JMJD2C inh 50
O=C1C=C(NCc2ccc3c(c2)OCO3)CC(c2ccccc2)C1 (stereo not given)	JMJD2C inh 61
COc1cc(C(C(=O)NC2CCCCC2)N(Cc2cccs2)C(=O)Cc2c[nH]c3ccccc23)cc(OC)c1OC (stereo not given)	JMJD2C inh 52
CC(C(=O)O)N1C(=O)/C(=C/c2cccn2C)SC1=S (stereo not given)	none (no result: APOBEC3A inh, A3G deaminase)
CCC(C)c1ccccc1OCCCCN1CCCC1 (stereo not given)	UCH37 inh 31
O=C(Nc1ccc(Cl)cc1Cl)C1CCCO1 (stereo not given)	none
CCCN(C(=O)Cc1nc(N)n[nH]1)C1(C(=O)Nc2c(C)cccc2C)CCCCC1	none
COc1ccccc1NC1=C(N2CCCCC2)C(=O)c2ccccc2C1=O	UCH37 inh 52
Cn1cccc1/C=C1/SC(=S)N(CC(=O)O)C1=O	UCH37 inh 23
COC(=O)C1=C(C)N(CC2CC2)C(=NCc2cccc(C(F)(F)F)c2)N[C@H]1c1ccccc1	none
CC(=NNC(=O)c1cccc([N+](=O)[O-])c1)c1cccc(NC(=O)C2CC2)c1	none (no result: APOBEC3A inh, JMJD2C inh, A3G deaminase)
CN(C)CCC=C1c2ccccc2CCc2ccccc21	UCH37 inh 22
Cc1ccc(CNC(=O)c2cc(-c3ccccc3)n(Cc3cc(C)no3)n2)cc1	UCH37 inh 24
CCCN(C(=O)Cc1nc(N)n[nH]1)C1(C(=O)Nc2ccccc2C)CCCCC1	UCH37 inh 25
CC(C)(C)OC(=O)CN1C(=O)S/C(=C\c2ccc(-c3cccc(C(=O)O)c3)o2)C1=O	APOBEC3A inh 45 (no result: UCH37 inh)
CCOC(=O)Nc1cc(C)c(Cl)cc1OC	JMJD2C inh 51
Oc1ccccc1-c1n[nH]c(=S)n1Cc1ccco1	A3G deaminase 41
NC(=NOC(=O)Cc1cccs1)c1ccc([N+](=O)[O-])cc1	none (no result: APOBEC3A inh, JMJD2C inh, A3G deaminase)
Cc1ccc(/C(O)=C2/C(=O)C(=O)N(CCN3CCOCC3)C2c2cccs2)cc1 (stereo not given)	UCH37 inh 24

Screening data from PubChem.
